According to ChEMBL document CHEMBL3526077, “Prediction of human metabolism of FK3453 by aldehyde oxidase using chimeric mice transplanted with human or rat hepatocytes” (Drug Metab Dispos, 2012):

Assays:
[1] = Plasma protein binding in human by equilibrium dialysis method; type: ADME, cell-free; conditions: read-out: PPB (converted)
[2] = Plasma protein binding in chimeric mouse transplanted with rat hepatocytes by equilibrium dialysis method; type: ADME, cell-free, Hepatocyte; conditions: read-out: PPB (converted)
Method in brief: (§1)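 Compound at 1 µg/mL incubated in plasma of h-PXB or r-PXB mice; bound fraction determined by equilibrium dialysis.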

[3] = Plasma protein binding in chimeric mouse transplanted with human hepatocytes by equilibrium dialysis method; type: ADME, cell-free, Hepatocyte; conditions: read-out: PPB (converted); method in brief: as §1
[4] = Clearance in rat at 3.2 mg/kg, po; type: ADME, organism-based; design: dose 3.2 mg/kg, route oral; conditions: in vivo
[5] = Oral bioavailability in rat at 3.2 mg/kg; type: ADME, organism-based; conditions: in vivo
[6] = AUC in rat at 3.2 mg/kg, po; type: ADME, organism-based; design: dose 3.2 mg/kg, route oral; conditions: plasma
[7] = Oral bioavailability in chimeric mouse transplanted with rat hepatocytes at 3 mg/kg; type: ADME, organism-based, Hepatocyte
[8] = Cmax in rat at 3.2 mg/kg, po; type: ADME, organism-based; design: dose 3.2 mg/kg, route oral; conditions: in vivo
[9] = Clearance in chimeric mouse transplanted with rat hepatocytes at 3 mg/kg, po; type: ADME, organism-based, Hepatocyte; design: dose 3 mg/kg, route oral
Method in brief: (§2)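 Single 3 mg/kg oral dose of compound in 50% PEG400 with equimolar HCl in saline to h-PXB or r-PXB mice (n=3~4). Orbital-vein blood (heparinized) taken over 0–6 hr; plasma stored at -30°C and assayed by LC/MS/MS. Non-compartmental analysis: Cmax from observed values, AUC by trapezoidal rule extrapolated to infinity, CLoral = Dose/AUCpo.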

[10] = Cmax in chimeric mouse transplanted with rat hepatocytes at 3 mg/kg, po; type: ADME, organism-based, Hepatocyte; design: dose 3 mg/kg, route oral; method in brief: as §2
[11] = AUC in chimeric mouse transplanted with rat hepatocytes at 3 mg/kg, po; type: ADME, organism-based, Hepatocyte; design: dose 3 mg/kg, route oral; method in brief: as §2
[12] = AUC in human at 10 mg, po; type: ADME, organism-based; conditions: plasma
[13] = Clearance in human at 10 mg, po; type: ADME, organism-based; conditions: in vivo
[14] = Cmax in human at 10 mg, po; type: ADME, organism-based; design: dose 10 mg, route oral; conditions: in vivo
[15] = Clearance in chimeric mouse transplanted with human hepatocytes at 3 mg/kg, po; type: ADME, organism-based, Hepatocyte; design: dose 3 mg/kg, route oral; method in brief: as §2
[16] = Oral bioavailability in chimeric mouse transplanted with human hepatocytes at 3 mg/kg; type: ADME, organism-based, Hepatocyte
[17] = AUC in chimeric mouse transplanted with human hepatocytes at 3 mg/kg, po; type: ADME, organism-based, Hepatocyte; design: dose 3 mg/kg, route oral; method in brief: as §2
[18] = Total clearance in rat at 3 mg/kg, iv; type: ADME, organism-based; design: dose 3 mg/kg, route intravenous; conditions: in vivo

fraction unbound [1]: 0.228
fraction unbound [2]: 0.233
fraction unbound [3]: 0.205
CL/F [4]: 29.8 mL/min/kg
bioavailability [5]: 34.6%
AUC [6]: 1790 ng·h/mL
bioavailability [7]: 52.6%
Cmax [8]: 544 ng/mL
CL/F [9]: 61.6 mL/min/kg
Cmax [10]: 856 ng/mL
AUC [11]: 811 ng·h/mL
AUC [12]: 2.19 ng·h/mL
CL/F [13]: 1090 mL/min/kg
Cmax [14]: 1.5 ng/mL
CL/F [15]: 234 mL/min/kg
bioavailability [16]: 29.4%
AUC [17]: 214 ng·h/mL
clearance [18]: 10.8 mL/min/kg
SMILES: CC(C)n1nc(-c2cnc(N)nc2-c2ccccc2)ccc1=O
